Tests used:
[1] = target: T1, Polyunsaturated fatty acid 5-lipoxygenase (Homo sapiens, UniProt P09917); experiment: (§1) 5-lipoxygenase Inhibitory activity was measured by enzyme immunoassay using human whole blood stimulated with calcium ionophore (A23187) and LTB4 (leukotriene B4); format: tissue-based
T1 sequence (P09917 whole entry): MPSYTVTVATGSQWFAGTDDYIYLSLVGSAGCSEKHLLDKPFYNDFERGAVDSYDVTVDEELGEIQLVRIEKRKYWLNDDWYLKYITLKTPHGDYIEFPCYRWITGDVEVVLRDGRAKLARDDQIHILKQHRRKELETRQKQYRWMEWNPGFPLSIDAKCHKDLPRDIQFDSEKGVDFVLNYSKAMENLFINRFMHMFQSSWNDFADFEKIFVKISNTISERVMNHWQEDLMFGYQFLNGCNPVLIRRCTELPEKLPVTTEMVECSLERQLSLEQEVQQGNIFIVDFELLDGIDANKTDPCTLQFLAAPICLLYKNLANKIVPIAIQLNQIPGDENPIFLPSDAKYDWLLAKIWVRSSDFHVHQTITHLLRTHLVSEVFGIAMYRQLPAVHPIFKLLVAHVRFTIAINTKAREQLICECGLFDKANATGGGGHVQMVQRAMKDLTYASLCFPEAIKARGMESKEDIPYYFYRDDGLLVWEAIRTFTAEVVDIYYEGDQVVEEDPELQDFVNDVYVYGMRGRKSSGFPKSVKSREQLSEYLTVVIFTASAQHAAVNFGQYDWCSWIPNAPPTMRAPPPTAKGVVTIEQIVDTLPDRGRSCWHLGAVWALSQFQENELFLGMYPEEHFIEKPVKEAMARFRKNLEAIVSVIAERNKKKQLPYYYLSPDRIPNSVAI
Method in brief: (§2)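 Heparinized human blood (20 USP units/mL) preincubated with drug or vehicle 15 min at 37 °C, then stimulated with calcium ionophore A23187; LTB4 in extracts quantified by EIA. IC50 estimated by linear regression; means of at least duplicate, mostly triplicate determinations.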

Rattus norvegicus = experiment: Compound was evaluated in vivo for the rat anaphylaxis leukotriene formation at an oral dose of 30 umol/kg; format: functional
Method in brief: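 Male Sprague-Dawley rats passively sensitized ip with rabbit anti-BSA antiserum; 3 h later challenged ip with 4 mg BSA in PBS. Drug given by oral gavage 1 h before challenge; killed 15 min post-challenge, peritoneal fluid collected, methanol-extracted, LTE4 measured by EIA. 8 rats/group; percent inhibition versus control group mean.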

Monkey = details: Cercopithecidae; Liver
[2] = target: T2, Polyunsaturated fatty acid 5-lipoxygenase (Homo sapiens) (UniProt P09917); experiment: as §1; format: tissue-based; details: concentration not given here; method in brief: as §2
T2 sequence (whole entry): T1 sequence (P09917 whole entry)

[3] = Oral bioavailability was determined in guinea pig; format: ADME, organism-based, Cavia porcellus; details: in vivo
[4] = Oral bioavailability was determined in mouse; format: ADME, organism-based; details: in vivo
[5] = Oral bioavailability in rat; format: ADME, organism-based; details: in vivo
[6] = Oral bioavailability was determined in cynomolgus monkey; format: ADME, organism-based, Macaca fascicularis; details: in vivo
[7] = Oral bioavailability was determined in dog; format: ADME, organism-based, Canis lupus familiaris; details: in vivo

Row | SMILES | IC50 [1] [nM] | ED50 (Rattus norvegicus) [mg/kg] | GT rate (Monkey) | other results
1 | CC(C#Cc1ccc(Cc2ccc(F)cc2)s1)N(O)C(N)=O (configuration not stated) | 200 | 5.6 |  | 
2 | C[C@@H](C#Cc1ccc(Oc2ccc(F)cc2)o1)N(O)C(N)=O | 50 | 1.5 | 0.05 | 
3 | CC(c1ccc(Oc2ccc(F)cc2)o1)N(O)C(N)=O (configuration not stated) |  |  | 0.31 | inhibition [2]: 58%; inhibition in vivo at 30 µmol/kg (Rattus norvegicus): 0%
4 | NC(=O)N(O)CC#Cc1ccc(Oc2ccc(F)cc2)o1 | 60 |  | 0.03 | inhibition in vivo at 30 µmol/kg (Rattus norvegicus): 70%
5 | CC(/C=C\c1ccc(Oc2ccc(F)cc2)o1)N(O)C(N)=O (configuration not stated) |  |  | 2.4 | 
6 | CC(c1cc2ccccc2s1)N(O)C(N)=O (configuration not stated) [ZILEUTON] |  | 4.4 | 0.12 | 
7 | NC(=O)N(O)CC#Cc1ccc(Cc2ccc(F)cc2)s1 | 70 |  | 0.05 | inhibition in vivo at 30 µmol/kg (Rattus norvegicus): 78%
8 | CC(/C=C/c1ccc(Oc2ccc(F)cc2)o1)N(O)C(N)=O (configuration not stated) |  |  | 0.07 | 
9 | C[C@H](C#Cc1ccc(Cc2ccc(F)cc2)s1)N(O)C(N)=O [ATRELEUTON] |  | 2.8 |  | bioavailability [3]: 90%; bioavailability [4]: 100%; bioavailability [5]: 60%; bioavailability [6]: 90%; bioavailability [7]: 95%

Further lines, with some results ahead:

Row | IC50 [1] [nM] | SMILES | ED50 (Rattus norvegicus) [mg/kg] | GT rate (Monkey) | other results
10 | 80 | C[C@H](C#Cc1ccc(Oc2ccc(F)cc2)o1)N(O)C(N)=O | 1.4 | 0.01 | 
11 | 80 | CC(C#Cc1ccc(Oc2ccc(F)cc2)o1)N(O)C(N)=O (configuration not stated) | 1.2 | 0.02 | 
12 | 200 | C[C@@H](C#Cc1ccc(Cc2ccc(F)cc2)s1)N(O)C(N)=O | 2.1 |  | 
